ChEMBL document CHEMBL4316593 (Eur J Med Chem, 2019)

Columns and labels:
[1] = Inhibition of RTK/PI3K/AKT/mTOR signaling in human U87 cells assessed as up regulation of ubiquitin-fold modifier conjugating enzyme 1 gene expression at cytotoxic IC50 measured after 48 hrs relative to control; type: cell-based; conditions: U-87MG ATCC
[2] = Inhibition of RTK/PI3K/AKT/mTOR signaling in human U87 cells assessed as up regulation of lecithin retinol acyltransferase (phosphatidylcholine-retinol O-acyltransferase) gene expression at cytotoxic IC50 measured after 48 hrs relative to control; type: cell-based; conditions: U-87MG ATCC
U-87 MG [3] = assay: Induction of apoptosis in human U87 cells assessed as change in ACTG1 gene expression at cytotoxic IC50 measured after 48 hrs […] relative to control; type: functional, U-87MG ATCC
Outline: (§1)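 U87 cells grown in MEM with 10% FBS at 37°C, 5% CO2. Cells exposed to IC50 of test compound for 48 hrs, alongside untreated and cisplatin controls, each condition in triplicate. RNA isolated and profiled; differential expression called with DESeq2 (q-value < 0.05, fold change > 1.5), fold change versus untreated.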

[4] = Inhibition of RTK/PI3K/AKT/mTOR signaling in human U87 cells assessed as down regulation of TEX14 gene expression at cytotoxic IC50 measured after 48 hrs relative to control; type: cell-based; conditions: U-87MG ATCC
Outline: (§2)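 Cells were exposed for 48hrs at 37°C in humidified 5% CO₂ to the compound at its previously determined IC₅₀, with Cisplatin at its IC₅₀ and an untreated negative control alongside. Each condition was run in triplicate. RNA was isolated from all samples by the same protocol. Genes were called differentially expressed by DESeq2 at q-value < 0.05 and fold change > 1.5.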

[5] = Inhibition of RTK/PI3K/AKT/mTOR signaling in human U87 cells assessed as down regulation of POP4 gene expression at cytotoxic IC50 measured after 48 hrs relative to control; type: cell-based; conditions: U-87MG ATCC; outline: as §2
[6] = Inhibition of RTK/PI3K/AKT/mTOR signaling in human U87 cells assessed as up regulation of CAPN1 gene expression at cytotoxic IC50 measured after 48 hrs relative to control; type: cell-based; conditions: U-87MG ATCC; outline: as §2
[7] = Inhibition of RTK/PI3K/AKT/mTOR signaling in human U87 cells assessed as down regulation of DTL gene expression at cytotoxic IC50 measured after 48 hrs relative to control; type: cell-based; conditions: U-87MG ATCC; outline: as §1
[8] = Inhibition of RTK/PI3K/AKT/mTOR signaling in human U87 cells assessed as down regulation of DEF8 gene expression at cytotoxic IC50 measured after 48 hrs relative to control; type: cell-based; conditions: U-87MG ATCC; outline: as §1
[9] = Inhibition of RTK/PI3K/AKT/mTOR signaling in human U87 cells assessed as down regulation of BRMS1 gene expression at cytotoxic IC50 measured after 48 hrs relative to control; type: cell-based; conditions: U-87MG ATCC; outline: as §1
U-87 MG [10] = assay: Induction of DNA damage in human U87 cells assessed as change in TRIAP1 gene expression at cytotoxic IC50 measured after 48 hrs […] relative to control; type: functional, U-87MG ATCC; outline: as §1
[11] = Inhibition of RTK/PI3K/AKT/mTOR signaling in human U87 cells assessed as up regulation of tribbles pseudokinase 2 gene expression at cytotoxic IC50 measured after 48 hrs relative to control; type: cell-based; conditions: U-87MG ATCC
[12] = Inhibition of RTK/PI3K/AKT/mTOR signaling in human U87 cells assessed as down regulation of ZNF106 gene expression at cytotoxic IC50 measured after 48 hrs relative to control; type: cell-based; conditions: U-87MG ATCC; outline: as §2
LN-229 [13] = assay: Induction of apoptosis in human LN229 cells assessed as decrease in caspase-3/7 activation at cytotoxic IC50 measured after 5 hrs by caspase-glo 3/7 luminescence assay relative to control; type: functional; set-up: scale not given: the % may be the effect or the level left
Outline: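 Cells grown overnight in 96-well format, then given IC50 for 5 hrs at 37°C, 5% CO2, with negative, positive and blank (medium+DMSO+dye) wells. Equilibrated 30 min at room temperature, Caspase-Glo 3/7 reagent added 1:1 in the dark, luminescence read at 1 hr. Fold change = (test−blank)/(control−blank). Triplicate measurements, at least two independent experiments.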

[14] = Inhibition of RTK/PI3K/AKT/mTOR signaling in human U87 cells assessed as down regulation of NAAA gene expression at cytotoxic IC50 measured after 48 hrs relative to control; type: cell-based; conditions: U-87MG ATCC; outline: as §2
LN-229 [15] = assay: Cytotoxicity against human LN229 cells assessed as reduction in cell proliferation up to 200 uM by trypan blue dye-based cell counting analysis; type: functional; conditions: TDE = time-dependent effect
[16] = Inhibition of RTK/PI3K/AKT/mTOR signaling in human U87 cells assessed as up regulation of neuron navigator 1 gene expression at cytotoxic IC50 measured after 48 hrs relative to control; type: cell-based
[17] = Inhibition of RTK/PI3K/AKT/mTOR signaling in human U87 cells assessed as up regulation of melanoma inhibitory activity 2 gene expression at cytotoxic IC50 measured after 48 hrs relative to control; type: cell-based; conditions: U-87MG ATCC
[18] = Inhibition of RTK/PI3K/AKT/mTOR signaling in human U87 cells assessed as up regulation of UPK1A-AS1 gene expression at cytotoxic IC50 measured after 48 hrs relative to control; type: cell-based; conditions: U-87MG ATCC
[19] = Inhibition of RTK/PI3K/AKT/mTOR signaling in human U87 cells assessed as up regulation of TOX2 gene expression at cytotoxic IC50 measured after 48 hrs relative to control; type: cell-based; conditions: U-87MG ATCC
[20] = Inhibition of RTK/PI3K/AKT/mTOR signaling in human U87 cells assessed as up regulation of platelet derived growth factor C gene expression at cytotoxic IC50 measured after 48 hrs relative to control; type: cell-based
[21] = Inhibition of RTK/PI3K/AKT/mTOR signaling in human U87 cells assessed as up regulation of FAM131C gene expression at cytotoxic IC50 measured after 48 hrs relative to control; type: cell-based; conditions: U-87MG ATCC; outline: as §2
U-87 MG [22] = assay: Induction of DNA damage in human U87 cells assessed as change in BAX gene expression at cytotoxic IC50 measured after 48 hrs […] relative to control; type: functional, U-87MG ATCC
Outline: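 U87 expression profiling. Cells incubated 48hrs at 37°C, 5% CO₂ with the IC₅₀ concentration, alongside a cisplatin and an untreated control, in triplicate. RNA was isolated by one common protocol and profiled. DEGs were called with DESeq2 (q < 0.05, fold change > 1.5) and expressed as fold change versus untreated.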

[23] = Inhibition of RTK/PI3K/AKT/mTOR signaling in human U87 cells assessed as up regulation of Rab acceptor 1 gene expression at cytotoxic IC50 measured after 48 hrs relative to control; type: cell-based; conditions: U-87MG ATCC
Outline: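 U87 cells were exposed for 48 hrs at 37°C under 5% CO₂, with cisplatin and untreated controls, all in triplicate. RNA was isolated by the same protocol for every sample and expression profiled from mapped reads. Differential expression against untreated cells was called in DESeq2 (q-value < 0.05, fold change > 1.5).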

[24] = Inhibition of RTK/PI3K/AKT/mTOR signaling in human U87 cells assessed as up regulation of basic transcription factor 3 like 4 gene expression at cytotoxic IC50 measured after 48 hrs relative to control; type: cell-based; conditions: U-87MG ATCC
[25] = Inhibition of RTK/PI3K/AKT/mTOR signaling in human U87 cells assessed as down regulation of RFC4 gene expression at cytotoxic IC50 measured after 48 hrs relative to control; type: cell-based; conditions: U-87MG ATCC; outline: as §2

SMILES: CC(=O)C(=NNc1ccccc1C#N)C(C)=O
- log2FC [1]: 0.669
- log2FC [2]: 1.23
- log2FC (U-87 MG [3]): -1.416
- log2FC [4]: -3.88
- log2FC [5]: -0.816
- log2FC [6]: 0.475
- log2FC [7]: -1.56
- log2FC [8]: -0.591
- log2FC [9]: -0.813
- fold change (FC) (U-87 MG [10]): 2.018
- log2FC [11]: 1.41
- log2FC [12]: -0.749
- Activity (LN-229 [13]): 36.1%
- log2FC [14]: -1.57
- Activity (LN-229 [15]): Tde
- log2FC [16]: 0.879
- log2FC [17]: 0.695
- log2FC [18]: 2.69
- log2FC [19]: 1.66
- log2FC [20]: 0.883
- log2FC [21]: 2.04
- fold change (FC) (U-87 MG [22]): 2.512
- log2FC [23]: 0.839
- log2FC [24]: 0.896
- log2FC [25]: -1
